From ChEMBL document CHEMBL4513216, “Probing the Open Global Health Chemical Diversity Library for Multistage-Active Starting Points for Next-Generation Antimalarials” (ACS Infect Dis, 2020)

Assay: Toxicity liver stage against HepG2, at 10uM
Type: cell-based
Set-up: test concentration 10 uM, cell line HepG2-A16-CD81EGFP
Conditions: human, HepG2-A16-CD81EGFP cells; read-out: INHIBITION
Method in brief: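 Uninfected HepG2-A16-CD81EGFP cells, 3 × 10^3 per well, 1536-well, plated on prespotted compound at 10 μM final, parasite-free screening media added to match infected plates; puromycin 10 μM positive, DMSO 0.5% negative; run in parallel with 48 h PbLuc assay at 37 °C, 5% CO2; viability by CellTiter-Glo luminescence, normalized to controls.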

Row | Structure (SMILES) | cytotoxicity at 10 µM [%]
1 | Cc1cccc(NC(=O)CN2C(=O)CC(C)(C)c3ccccc32)n1 | 2.2
2 | CC(C)c1nccn1C(C)C(=O)N1CCN(c2cnccn2)CC1 (configuration not stated) | -12.5
3 | O=C(CSCc1ccccn1)NCC1CC1 | -3.42
4 | Cc1cc2nc(SCC(=O)N3CCOCC3)n(C(C)C)c(=O)c2[nH]1 | 11
5 | c1cnnc(N2CCCC2CNc2ncnc3ccsc23)c1 (configuration not stated) | -8.87
6 | COCCNC(=O)Cn1cc(NC(=O)c2ccc(C(C)(C)C)cc2)cn1 | -9.94
7 | COCC1CN(Cc2ccsc2)Cc2cnn(C)c21 (configuration not stated) | 5.58
8 | CCCNC(=O)CNc1cc(C(=O)NCC(F)(F)F)cc(F)c1C | 10
9 | CCNc1cc2c(nn1)CCN(C(=O)c1ccc(CNC(C)=O)o1)C2 | -10.8
10 | O=C(Nc1ccnc2ccnn12)c1ccc(N2CCC(O)CC2)cc1 | 53.4
11 | CCn1c(CC2CCN(C(=O)c3cc(C(C)C)nn3C)CC2)n[nH]c1=O | -58.5
12 | CCCn1cc(NC2CCSCC2)cn1 | -1.88
13 | COc1ccccc1N1CCN(Cc2nccc(OC)c2OC)CC1=O | -4
14 | C=c1ncsc1=C1NN=C(C2CCCN2C(=O)CCn2ccc(C)n2)O1 (configuration not stated) | 1.66
15 | CC1CCN(c2ncc(-c3ccccc3F)c(-c3nccn3C)n2)CC1 | 27.1
16 | CCCN1CCC(NC(=O)c2csc(C)c2C)CC1 | -137
17 | O=C(COCC(=O)N1CCCCCC1)NCc1cccc(Br)c1 | 1.47
18 | COc1ccccc1CN1C[C@@H]2COC[C@]2(COCc2ccncc2)C1 | -70.9
19 | Cc1cc(C(C)NC(=O)CCn2nnc3ccccc3c2=O)c(C)o1 (configuration not stated) | 3.81
20 | CC(C)(C)OC(=O)Cn1cccc(S(=O)(=O)N2CCCC2)c1=O | 5.54
21 | Cc1cc(C)n(CC(C)Nc2nc(C)nc3c2CCNC3)n1 (configuration not stated) | 2.51
22 | CC(C)CN1CCCn2nc(CNC(=O)CCCc3cn[nH]c3)cc2C1 | -6.36
23 | CCN1CCC(CC(=O)NC[C@H]2CCc3ccccc3O2)CC1 | -28.4

Row | Structure (SMILES) | cytotoxicity at 10 µM [%]
24 | CN(C)Cc1nc(C2(NC(=O)Nc3cccc(F)c3)CCCC2)no1 | 2.32
25 | O=C1NC(c2ccccc2)=N[C@@]12CC[C@@H]1CN(Cc3ccco3)C[C@@H]12 | -4.34
26 | Cc1cc(C(=O)N2C[C@H](C(C)C)[C@@H](N(C)C)C2)cs1 | -0.421
27 | O=c1ccc(-n2ccnc2)nn1CCNS(=O)(=O)c1ccc(F)c(Cl)c1 | -4.39
28 | CCC(C)NC(=O)c1cc(Br)c2c(c1)OCCO2 (configuration not stated) | -14.3
29 | COc1ccc(-n2nc(C(C)C)nc2Cn2cncn2)cc1 | 4.22
30 | COCCN1C(=O)CCC12CCCN(c1ncc(F)cn1)CC2 (configuration not stated) | -8.92
31 | CCNc1nc(-c2cccnc2)c(-c2ccnc(NCCO)n2)s1 | -13.7
32 | CCNC(=O)c1ccc2c(c1)nc1n2CCN(C(C)C)C1 | 9.35
33 | c1cc(CN2CCC(c3ccc4c(c3)OCO4)CC2)ccn1 | -5.21
34 | Cc1cc(NS(=O)(=O)c2ccc(C(=O)O)cc2F)ccc1F | -1.96
35 | CC(=O)Nc1cc(C(=O)N2CCOCC2c2ccc(C)o2)ccc1F (configuration not stated) | -3.08
36 | O=C(c1csnn1)N1CCc2ccccc21 | 5.35
37 | Nc1nccc(-c2cccc3ccnn23)n1 | -3.81
38 | COCc1ncn2c1CN(C(=O)C1CC=CC1)CC2 | -5.09
39 | CS(=O)(=O)N1CCc2c(cccc2NC(=O)NC2CCCC2)C1 | -6.78
40 | CCN(Cc1cnn(C)c1)C[C@H]1CC[C@@H](Cc2ccc(C)nc2)O1 | 5.24
41 | O=S(=O)(c1cccs1)N1CCCC(c2nccs2)C1 (configuration not stated) | -15
42 | O=C(NCC(=O)N1CCCC(c2ccccc2)CC1)c1ccoc1 (configuration not stated) | -4.31
43 | CC(C1CC1)N(C(=O)NCCCn1nc2ccccn2c1=O)C1CC1 (configuration not stated) | -21.4
44 | CC(C)N1CCO[C@H]2CN(C(=O)c3ccncc3F)C[C@H]21 | -146
45 | O=c1ccc2c([nH]1)CCC(NCc1ccncc1)C2 (configuration not stated) | -6.22
46 | Cc1ccc(C)c(-n2ncc(C(=O)NCC3COC(C)(C)O3)c2N)c1 (configuration not stated) | -4.06

Row | Structure (SMILES) | cytotoxicity at 10 µM [%]
47 | CN(C)c1ncc(CNC(=O)Nc2ccccc2C(F)(F)F)n1C | -55.3
48 | Cc1ccc(CCNC(=O)N2CCC(Cc3cnn(C)c3)C2)cn1 (configuration not stated) | 3.71
49 | COc1cc(NCc2ncc[nH]2)ccc1Br | 11.2
50 | O=C(Cc1c[nH]c2ccccc12)NCC1CCN(Cc2c[nH]cn2)C1 (configuration not stated) | 2.34
51 | CCc1ncc(CN2C[C@@H]3C[C@@H](O)CN3C[C@@H]2Cc2ccccc2)cn1 | -5.02
52 | COCCN1CCC(CNC(=O)C2(c3ccc(F)cc3)CCC2)CC1 | -4.45
53 | N#Cc1cc(F)ccc1CN1CCCC1Cn1cccn1 (configuration not stated) | 2.01
54 | Cc1ncc2c(n1)CN(Cc1cn3ccsc3n1)CC2 | -9.06
55 | CCn1c(C2CCCN(Cc3cc(OC)cc(OC)c3)C2)nn(C)c1=O (configuration not stated) | 0.0264
56 | O=C(O)C1CN(Cc2cnc(C3CCCCC3)nc2)CCO1 (configuration not stated) | -6.08
57 | CN(C)C(=O)c1cnc2n1CCN(Cc1ccccc1)C2 | 7.05
58 | O=C(CCCc1cn[nH]c1)N1C[C@H](CO)C[C@H](CN2CCCC2)C1 | -10.2
59 | CCCc1nnnn1Cc1cn2c(C)cccc2n1 | -8.51
60 | O=C(CCCc1ccc(Cl)cc1)N1CCC(c2nnc[nH]2)CC1 | 18.3
61 | Cc1n[nH]c2nc(-c3cccc(Cl)c3)cc(C(=O)O)c12 | -1.05
62 | COc1nn(C)cc1C(=O)NCC(OC)c1ccccc1C (configuration not stated) | -8.32
63 | O=C(c1cnc(NCC2CCCO2)c(Cl)c1)N1CCCCC1 (configuration not stated) | 0.139
64 | N#Cc1cccnc1N1CCN(C(=O)CCC(=O)c2cccs2)CC1 | -8.7
65 | O=C(c1cc[nH]n1)N1CCCC1c1ccccn1 (configuration not stated) | -22.5
66 | COc1ccccc1CCc1nc(CC2CCN(C)CC2)no1 | 7.71
67 | O=C([C@H]1C[C@H]2OCC[C@H]2N(C(=O)c2cnccn2)C1)N1CCCCO1 | 12.7
68 | Cc1cncc(C2CCN(Cc3ccncc3)CC2)n1 | -3.08
69 | Cc1ccc(-c2nc(CN3CCCCC3Cn3cncn3)no2)cc1 (configuration not stated) | -0.403

Row | Structure (SMILES) | cytotoxicity at 10 µM [%]
70 | COC1CCN(C(=O)c2csc(-c3ccccc3F)n2)CC1 | -5.6
71 | CCS(=O)(=O)N1CCN(C)c2ncccc2C1 | 2.88
72 | COCC1CCN(S(=O)(=O)N2C[C@@H](C)[C@@](C)(O)C2)CC1 | 3.45
73 | Cn1cccc1-c1cc(C(=O)N2CCCC2C(F)(F)F)[nH]n1 (configuration not stated) | -0.968
74 | Cc1ccc2nc(-c3cnc(N)nc3)cc(C(=O)N(C)C)c2c1 | 14
75 | O=C(Cc1cccs1)N1CC(c2nc(-c3cnccn3)no2)C1 | -0.921
76 | CCC(CC)(CNC(=O)OC(C)(C)C)NC(=O)C1CCOCC1 | 1.85
77 | CCCN(CC1COc2ccccc2O1)C(=O)CCn1cncn1 (configuration not stated) | -0.627
78 | NC(=O)CCNC(=O)Cc1cccc(I)c1 | -1.08
79 | COCc1noc(-c2nn(-c3ccc(F)c(F)c3)c3c2CCC3)n1 | -2.75
80 | CC(NCCCc1cnn(C)c1)c1ccc(Br)s1 (configuration not stated) | 9.59
81 | Cc1ccc(CN2C[C@@H](N(C)C)[C@H]3OCCC[C@H]32)o1 | -136
82 | C=C(C)COc1ccccc1C(=O)N1CCC2(CC1)CN(C)CCN2C | -50.2
83 | O=C(Cc1ccccc1O)Nc1ccc(N2CCCC2)nc1 | 9.31
84 | CC(C)=CCN1C[C@@H]2CC[C@H]1CN(C(=O)Cc1c(C)[nH]c(C)nc1=O)C2 | 2.48
85 | COc1cccc(N2CCN(CC(O)c3cc(C)sc3C)CC2)c1 (configuration not stated) | 2.24
86 | O=C(NCc1cccnc1N1CCc2ccccc2C1)c1cnc[nH]1 | 5.97
87 | CCc1cn[nH]c1C1CCCN(C(=O)c2cc(C#N)c(=O)[nH]c2C)C1 (configuration not stated) | -1.3
88 | Cc1cnn(CC2CCCCN2CCCS(N)(=O)=O)c1 (configuration not stated) | 4.02
89 | CCCc1noc(C(C)N(CC)Cc2ccco2)n1 (configuration not stated) | 7.3
90 | Cc1cc(C)n(C2CCCN(C(=O)c3ccc4c(c3)COC4)C2)n1 (configuration not stated) | -6.1
91 | Cc1noc(C(C)Nc2ccc3oc(C)nc3c2)n1 (configuration not stated) | 1.81
92 | CC(C)Cc1nc(CN2CCc3onc(-c4cccc(F)c4)c3C2)no1 | 2.3

Row | Structure (SMILES) | cytotoxicity at 10 µM [%]
93 | O=C(c1cnc2ccc(F)cc2c1NCc1ccco1)N1CCCC1 | -54.5
94 | Cc1cc(C)n(CCCNC(=O)C2CCCO2)n1 (configuration not stated) | -11.5
95 | CC1CCN(S(=O)(=O)c2ccc(C(=O)N3CCSCC3)cc2)CC1 | 9.54
96 | C[C@@H]1CN(C(=O)c2ccsc2)C[C@]12CCN(c1ccsc1)C2=O | 1.88
97 | O=C(c1cnccn1)N1CCc2ncnc(C3CCOC3)c2CC1 (configuration not stated) | -81.9
98 | O=C(c1cocn1)N1C[C@@H]2CN(Cc3ccco3)CCO[C@@H]2C1 | 5.24
99 | CCN1CCN(CCNc2nc3ccc(C)cc3c(=O)n2C)CC1 | 10.7
100 | Cc1nc(CN2CCCN(CCCc3ccccc3)CC2)no1 | 11.3
101 | C[C@H]1C[C@H]2CN(S(=O)(=O)c3ccc(F)cc3)CC[C@@H]2O1 | 2.97
102 | COCCC1(CO)CCCN(Cc2ccncc2)C1 (configuration not stated) | -141
103 | O=c1n(Cc2cccc(C(F)(F)F)c2)nc2ncccn12 | -8.64
104 | COc1cccc2c1N(Cc1nc(C3CC3)no1)CCC2 | 11.2
105 | Cc1nsc(NC2CCOC3(CCCCC3)C2)n1 (configuration not stated) | 5
106 | Cn1cnc(S(=O)(=O)NCC2(O)CCc3ccccc3C2)c1 (configuration not stated) | -4.2
107 | O=C1CCNc2ccccc2CN1Cc1ccco1 | 1.22
108 | NC(=O)c1ccc(N2CCCCC2)c(NC(=O)c2ccc(F)cc2F)c1 | -0.0472
109 | c1ccc(OCc2ccncc2)c(CNC2CCc3ncnn3C2)c1 (configuration not stated) | -2.35
110 | CS(=O)(=O)NCC1CCCN(C(=O)Nc2ccccc2Cl)C1 (configuration not stated) | -9.73
111 | COc1ccccc1CC(C)CC(=O)NS(=O)(=O)C(C)C (configuration not stated) | 4.56
112 | CCc1nc(C(=O)N(C)CC(=O)N(C)C)nn1-c1ccccc1Cl | -23.5
